Test results taken from ChEMBL document CHEMBL4359929, “Piperidine and piperazine inhibitors of fatty acid amide hydrolase targeting excitotoxic pathology” (Bioorg Med Chem, 2019).
Activity calls are given as the source filed them. No cut-off for these calls is given here.

Legend:
[1] = biological target: T1, Fatty-acid amide hydrolase 1 (Rattus norvegicus, UniProt P97612); assay: Inhibition of rat recombinant His/GST-tagged FAAH expressed in Escherichia coli cells using AAMCA as substrate incubated for 15 mins followed by substrate addition and measured after every 20 mins for 4 hrs by fluorescence based assay
T1 sequence (P97612 whole entry): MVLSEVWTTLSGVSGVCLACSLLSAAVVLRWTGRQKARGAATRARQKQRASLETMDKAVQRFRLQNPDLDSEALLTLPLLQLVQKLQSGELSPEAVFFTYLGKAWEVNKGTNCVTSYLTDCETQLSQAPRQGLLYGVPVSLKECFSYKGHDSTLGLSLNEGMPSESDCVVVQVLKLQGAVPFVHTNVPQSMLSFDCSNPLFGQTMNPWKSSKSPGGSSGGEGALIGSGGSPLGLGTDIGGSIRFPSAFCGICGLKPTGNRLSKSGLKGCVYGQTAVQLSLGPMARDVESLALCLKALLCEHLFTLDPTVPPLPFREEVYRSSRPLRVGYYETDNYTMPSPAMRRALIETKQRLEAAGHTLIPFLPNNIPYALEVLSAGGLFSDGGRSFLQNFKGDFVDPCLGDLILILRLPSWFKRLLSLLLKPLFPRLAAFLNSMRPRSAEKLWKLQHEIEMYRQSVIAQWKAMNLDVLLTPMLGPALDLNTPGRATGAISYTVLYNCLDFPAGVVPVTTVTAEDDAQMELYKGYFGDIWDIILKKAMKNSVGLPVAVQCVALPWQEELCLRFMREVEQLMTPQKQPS
Outline: (§1)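 Fluorescent enzyme assay in throughput format. Human recombinant FAAH or purified rat FAAH used arachidonoyl 7-amino-4-methylcoumarin amide as substrate; human recombinant MGL was run by a similar fluorometric procedure.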

[2] = Stability in human plasma assessed as half life; format: ADME, cell-free
Outline: (§2)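 Stability assessed as half-life in human, rat and mouse plasma and gastric fluid, and in human, rat and mouse liver microsomal preparations.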

Monoglyceride lipase = biological target: T2, Monoglyceride lipase (Homo sapiens, UniProt Q99685); assay: Inhibition of human recombinant His-tagged MGL expressed in Escherichia coli BL21 DE3 cells using AHMMCE as substrate preincubated with enzyme for 15 mins followed by substrate addition and measured after every 15 mins for 3 hrs by fluorescence based assay; outline: as §1
T2 sequence (Q99685 whole entry): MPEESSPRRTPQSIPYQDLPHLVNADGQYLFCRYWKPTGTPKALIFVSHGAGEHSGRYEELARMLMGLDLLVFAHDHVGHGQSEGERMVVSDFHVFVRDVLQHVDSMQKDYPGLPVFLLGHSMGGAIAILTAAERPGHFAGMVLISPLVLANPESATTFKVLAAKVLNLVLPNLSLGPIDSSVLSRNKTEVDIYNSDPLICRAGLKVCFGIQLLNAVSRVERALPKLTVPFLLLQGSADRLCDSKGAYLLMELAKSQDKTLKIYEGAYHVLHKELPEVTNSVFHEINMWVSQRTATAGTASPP

Homo sapiens [3] = organism: Homo sapiens; assay: Selectivity ratio of IC50 for human recombinant His-tagged MGL expressed in Escherichia coli BL21 DE3 cells to IC50 for human recombinant MBP-tagged FAAH expressed in Escherichia coli cells by fluorescence based assay
[4] = Selectivity ratio of IC50 for human recombinant His-tagged MGL expressed in Escherichia coli BL21 DE3 cells to IC50 for rat recombinant His/GST-tagged FAAH expressed in Escherichia coli cells by fluorescence based assay
[5] = Stability in rat liver microsomes assessed as half life; format: ADME, Microsome; outline: as §2
[6] = Stability in mouse plasma assessed as half life; format: ADME, cell-free; outline: as §2
[7] = Stability in mouse liver microsomes assessed as half life; format: ADME, Microsome; outline: as §2
[8] = biological target: T3, Fatty-acid amide hydrolase 1 (Homo sapiens, UniProt O00519); assay: Inhibition of human recombinant MBP-tagged FAAH expressed in Escherichia coli cells using AAMCA as substrate incubated for 15 mins followed by substrate addition and measured after every 20 mins for 4 hrs by fluorescence based assay; outline: as §1
T3 sequence (O00519 whole entry): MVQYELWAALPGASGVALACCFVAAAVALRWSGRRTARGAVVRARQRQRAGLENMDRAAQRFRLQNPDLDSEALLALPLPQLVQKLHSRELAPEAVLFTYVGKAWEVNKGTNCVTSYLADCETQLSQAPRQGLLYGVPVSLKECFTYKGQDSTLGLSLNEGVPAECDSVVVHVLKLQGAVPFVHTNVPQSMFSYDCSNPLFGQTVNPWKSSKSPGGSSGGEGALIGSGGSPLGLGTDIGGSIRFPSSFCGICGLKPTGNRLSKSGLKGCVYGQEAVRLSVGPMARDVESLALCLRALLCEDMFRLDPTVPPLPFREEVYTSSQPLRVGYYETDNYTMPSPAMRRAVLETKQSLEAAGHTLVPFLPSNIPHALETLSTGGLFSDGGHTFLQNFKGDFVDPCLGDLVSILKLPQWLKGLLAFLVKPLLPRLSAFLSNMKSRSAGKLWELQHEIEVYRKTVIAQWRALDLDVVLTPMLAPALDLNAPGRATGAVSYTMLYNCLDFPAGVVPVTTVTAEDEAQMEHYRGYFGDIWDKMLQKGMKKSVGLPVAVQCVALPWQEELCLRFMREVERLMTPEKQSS

[9] = Stability in rat plasma assessed as half life; format: ADME, cell-free; outline: as §2
[10] = Stability in human gastric fluid assessed as half life; format: ADME, tissue-based, Gastric juice; outline: as §2
[11] = biological target: Cannabinoid receptor 2 (Homo sapiens) (UniProt P34972); assay: Displacement of [3H]CP55940 from human CB2 receptor expressed in HEK293 cells by competition-equilibrium binding analysis; format: cell-based
Chain of Cannabinoid receptor 2 (Homo sapiens) (P34972 whole entry): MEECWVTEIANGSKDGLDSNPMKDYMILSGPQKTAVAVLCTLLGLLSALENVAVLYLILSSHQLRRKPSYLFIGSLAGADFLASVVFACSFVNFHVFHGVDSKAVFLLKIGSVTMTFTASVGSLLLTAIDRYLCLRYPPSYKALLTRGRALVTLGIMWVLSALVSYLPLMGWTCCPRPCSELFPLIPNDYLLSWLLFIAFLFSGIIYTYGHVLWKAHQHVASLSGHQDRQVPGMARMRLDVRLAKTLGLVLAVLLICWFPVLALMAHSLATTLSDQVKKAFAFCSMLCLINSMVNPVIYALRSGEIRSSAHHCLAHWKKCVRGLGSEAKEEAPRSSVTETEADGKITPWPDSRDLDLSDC
Outline: (§3)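 HEK293 cell membranes expressing mouse or human CB2; competition-equilibrium binding against [3H]CP-55,940.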

[12] = Stability in human liver microsomes assessed as half life; format: ADME, Microsome; outline: as §2
[13] = Selectivity ratio of IC50 for human full length ABHD6 expressed in Escherichia coli cells to IC50 for rat recombinant His/GST-tagged FAAH expressed in Escherichia coli cells by fluorescence based assay
Homo sapiens [14] = organism: Homo sapiens; assay: Selectivity ratio of IC50 for human full length ABHD6 expressed in Escherichia coli cells to IC50 for human recombinant MBP-tagged FAAH expressed in Escherichia coli cells by fluorescence based assay
[15] = biological target: Cannabinoid receptor 1 (Rattus norvegicus) (UniProt P20272); assay: Displacement of [3H]CP55940 from CB1 receptor in rat brain by competition-equilibrium binding analysis; format: tissue-based
Outline: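 Rat brain membranes as CB1 source; competition-equilibrium binding against [3H]CP-55,940.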
Target sequence in this assay (P20272 whole entry): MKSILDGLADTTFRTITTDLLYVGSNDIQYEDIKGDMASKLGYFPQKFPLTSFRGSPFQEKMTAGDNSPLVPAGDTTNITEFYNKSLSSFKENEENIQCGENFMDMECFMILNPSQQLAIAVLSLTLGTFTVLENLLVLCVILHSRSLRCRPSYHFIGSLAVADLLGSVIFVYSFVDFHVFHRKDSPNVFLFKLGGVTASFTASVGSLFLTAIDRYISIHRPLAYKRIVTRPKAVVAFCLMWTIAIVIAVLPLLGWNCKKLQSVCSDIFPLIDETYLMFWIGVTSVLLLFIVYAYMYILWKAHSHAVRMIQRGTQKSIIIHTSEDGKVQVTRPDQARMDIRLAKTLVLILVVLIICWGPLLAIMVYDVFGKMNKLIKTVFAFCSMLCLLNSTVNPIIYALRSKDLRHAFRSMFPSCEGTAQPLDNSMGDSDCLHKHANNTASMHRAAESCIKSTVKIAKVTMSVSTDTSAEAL

[16] = biological target: Cannabinoid receptor 1 (Rattus norvegicus) (UniProt P20272); assay: Displacement of [3H]CP55940 from CB1 receptor in rat brain by competition-equilibrium binding analysis
Target sequence in this assay (P20272 whole entry, looked up): as the sequence (P20272 whole entry) above

[17] = Stability in mouse gastric fluid assessed as half life; format: ADME, tissue-based, Gastric juice; outline: as §2
[18] = Stability in rat gastric fluid assessed as half life; format: ADME, tissue-based, Gastric juice; outline: as §2
[19] = biological target: Cannabinoid receptor 2 (Mus musculus) (UniProt P47936); assay: Displacement of [3H]CP55940 from mouse CB2 receptor expressed in HEK293 cells by competition-equilibrium binding analysis; format: cell-based; outline: as §3
Chain of Cannabinoid receptor 2 (Mus musculus) (P47936 whole entry): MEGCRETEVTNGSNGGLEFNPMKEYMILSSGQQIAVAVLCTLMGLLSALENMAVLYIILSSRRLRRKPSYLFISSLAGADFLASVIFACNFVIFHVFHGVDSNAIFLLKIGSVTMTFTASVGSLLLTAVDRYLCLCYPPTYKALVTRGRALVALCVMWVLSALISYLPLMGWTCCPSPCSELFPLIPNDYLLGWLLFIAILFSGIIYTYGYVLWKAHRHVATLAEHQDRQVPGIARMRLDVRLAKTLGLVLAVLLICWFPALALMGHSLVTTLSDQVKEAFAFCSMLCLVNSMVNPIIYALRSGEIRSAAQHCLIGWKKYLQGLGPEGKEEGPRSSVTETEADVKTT

Row | Compound | IC50 [1] [nM] | half-life [2] [min] | IC50 (Monoglyceride lipase) [nM] | Ratio IC50 (Homo sapiens [3]) | Ratio IC50 [4] | half-life [5] [min] | half-life [6] [min] | half-life [7] [min] | IC50 [8] [nM] | half-life [9] [min] | half-life [10] [min] | Activity [11] | half-life [12] [min] | Ratio IC50 [13] | Ratio IC50 (Homo sapiens [14]) | Activity [15] | Activity [16] | half-life [17] [min] | half-life [18] [min] | Activity [19]
1 | CC1CN(c2ccccc2)CCN1C(=O)Oc1cccc(N2CCS(=O)(=O)CC2)c1 (stereo not given) | 5.5 | > 60 | > 1000 | > 1000 | > 1000 | 15 to 25 | > 60 | 15 to 25 | 2.6 | > 60 | > 60 | inactive | 15 to 25 | > 1000 | > 1000 | inactive | inactive | > 60 | > 60 | inactive
2 | O=C(Oc1cccc(N2CCS(=O)(=O)CC2)c1)N1CCN(Cc2cccc(Oc3ccccc3)c2)CC1 | 2.2 | > 60 | > 1000 | > 1000 | > 1000 | 15 to 25 | > 60 | 15 to 25 | 2.3 | > 60 | > 60 | inactive | 15 to 25 | > 1000 | > 1000 | inactive | inactive | > 60 | > 60 | inactive
3 | CN1CCN(c2cccc(OC(=O)N3CCC(c4ccc(F)cc4)CC3)c2)CC1 | 9.4 | > 60 | > 1000 | > 1000 | > 1000 | 15 to 25 | > 60 | 15 to 25 | 33.2 | > 60 | > 60 | inactive | 15 to 25 | > 1000 | > 1000 | inactive | inactive | > 60 | > 60 | inactive
4 | COc1ccc(N2CCN(C(=O)Oc3cccc(N4CCS(=O)(=O)CC4)c3)[C@H](C)C2)cc1 | 7.4 | > 60 | > 1000 | > 1000 | > 1000 | 15 to 25 | > 60 | 15 to 25 | 11.1 | > 60 | > 60 | inactive | 15 to 25 | > 1000 | > 1000 | inactive | inactive | > 60 | > 60 | inactive
5 | O=C(Oc1cccc(N2CCS(=O)(=O)CC2)c1)N1CCN(c2ccccc2)CC1 | 8 | > 60 | > 1000 | > 1000 | > 1000 | 15 to 25 | > 60 | 15 to 25 | 15 | > 60 | > 60 | inactive | 15 to 25 | > 1000 | > 1000 | inactive | inactive | > 60 | > 60 | inactive
6 | COc1ccc(C2CCN(C(=O)Oc3cccc(N4CCS(=O)(=O)CC4)c3)CC2)cc1 | 2.61 | > 60 | > 1000 | > 1000 | > 1000 | 15 to 25 | > 60 | 15 to 25 | 6.3 | > 60 | > 60 | inactive | 15 to 25 | > 1000 | > 1000 | inactive | inactive | > 60 | > 60 | inactive
7 | O=C(Oc1cccc(N2CCS(=O)(=O)CC2)c1)N1CCN(Cc2cccc(-c3ccccc3)c2)CC1 | 2.1 | > 60 | > 1000 | > 1000 | > 1000 | 15 to 25 | > 60 | 15 to 25 | 1.9 | > 60 | > 60 | inactive | 15 to 25 | > 1000 | > 1000 | inactive | inactive | > 60 | > 60 | inactive
8 | N#Cc1ccc(C2CCN(C(=O)Oc3cccc(N4CCS(=O)(=O)CC4)c3)CC2)cc1 | 9.9 | > 60 | > 1000 | > 1000 | > 1000 | 15 to 25 | > 60 | 15 to 25 | 22.7 | > 60 | > 60 | inactive | 15 to 25 | > 1000 | > 1000 | inactive | inactive | > 60 | > 60 | inactive
9 | COc1ccc(N2CCN(C(=O)Oc3cccc(N4CCOCC4)c3)[C@H](C)C2)cc1 | 5.2 | > 60 | > 1000 | > 1000 | > 1000 | 15 to 25 | > 60 | 15 to 25 | 4.1 | > 60 | > 60 | inactive | 15 to 25 | > 1000 | > 1000 | inactive | inactive | > 60 | > 60 | inactive
